ChEMBL document CHEMBL1799919, “Design, synthesis, biological evaluation, and structure-activity relationships of substituted phenyl 4-(2-oxoimidazolidin-1-yl)benzenesulfonates as new tubulin inhibitors mimicking combretastatin A-4” (J Med Chem, 2011)
The source made the active and inactive calls. The rule behind the calls is not given here.

Key:
[1] = system: HT-29; test: Antiproliferative activity against human HT-29 cells after 48 hrs by sulforhodamine B assay; assay type: functional, cell-based; conditions: HT-29, 48 h
[2] = system: MCF7; test: Antiproliferative activity against human MCF7 cells after 48 hrs by sulforhodamine B assay; assay type: functional, cell-based; conditions: MCF7, 48 h
[3] = system: M21; test: Antiproliferative activity against human M21 cells after 48 hrs by sulforhodamine B assay; assay type: functional, cell-based; conditions: M21, 48 h
[4] = system: M21; test: Disruption of cytoskeleton microtubule structure of human M21 cells at 5 times IC50 after 16 hrs by indirect immunofluorescence assay; assay type: functional, cell-based
Procedure, shortened: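 Fixed in 3.7% formaldehyde, permeabilized with saponin, and stained with anti-β-tubulin (TUB 2.1), Alexa-488 secondary and DAPI. Microtubule structure scored by fluorescence microscopy.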

[5] = system: M21; test: Cell cycle arrest in human M21 cells assessed as accumulation at S phase at 5 times IC50 after 24 hrs using propidium iodide staining by flow cytometric analysis (reference value: 30%); assay type: functional
[6] = system: M21; test: Cell cycle arrest in human M21 cells assessed as accumulation at G0/G1 phase at 5 times IC50 after 24 hrs using propidium iodide staining by flow cytometric analysis (reference value: 61%); assay type: functional
[7] = system: MDA-MB-231; test: Displacement of N,N'-ethylenebis(iodoacetamide) from colchicine-binding site of beta-tubulin in human MDA-MB-231 cells at 1000 times IC50 preincubated for after 2 hrs before N,N'-ethylenebis(iodoacetamide) addition measured after 1.5 hrs by chemiluminescence assay; assay type: cell-based
Procedure, shortened: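 EBI (100 μM final) added for 1.5 h at 37 °C; controls received 0.5% DMSO. Lysates (20 μg protein) run on 10% SDS-PAGE and blotted with anti-β-tubulin (TUB 2.1). β-tubulin–EBI adduct band detected by ECL.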

[8] = system: M21; test: Cell cycle arrest in human M21 cells assessed as accumulation at G2/M phase at 5 times IC50 after 24 hrs using propidium iodide staining by flow cytometric analysis (reference value: 9%); assay type: functional

Compound | IC50 [1] [nM] | IC50 [2] [nM] | IC50 [3] [nM] | Activity [4] | Activity [5] [%] | Activity [6] [%] | inhibition [7] | Activity [8] [%]
O=C1NCCN1c1ccc(S(=O)(=O)Oc2ccncc2)cc1 | > 1000 | > 1000 | > 1000 | – | – | – | – | –
CCCCOc1ccc(OS(=O)(=O)c2ccc(N3CCNC3=O)cc2)cc1 | 540 | 890 | 530 | – | – | – | – | –
Nc1cccc(OS(=O)(=O)c2ccc(N3CCNC3=O)cc2)c1 | 1000 | 270 | 170 | – | – | – | – | –
CCCc1cccc(OS(=O)(=O)c2ccc(N3CCNC3=O)cc2)c1 | 34 | 51 | 27 | Active | 25 | 2 | Active | 73
Cc1cc(OS(=O)(=O)c2ccc(N3CCNC3=O)cc2)ccc1N | 670 | 600 | 360 | – | – | – | – | –
O=C1NCCN1c1ccc(S(=O)(=O)Oc2ccc(F)c(F)c2)cc1 | 75 | 100 | 47 | Active | 26 | 2 | Active | 72
O=C(NCCCl)Nc1cccc(CCCCCO)c1 | 150 | 420 | 230 | Active | 11 | 1 | – | 88
O=C1NCCN1c1ccc(S(=O)(=O)Oc2ccc(Cl)cc2)cc1 | 87 | 88 | 58 | Active | 0 | 0 | Active | 100
CC(C)(C)[Si](C)(C)Oc1ccc(OS(=O)(=O)c2ccc(N3CCNC3=O)cc2)cc1 | > 1000 | > 1000 | > 1000 | – | – | – | – | –
O=C1NCCN1c1ccc(S(=O)(=O)Oc2ccccc2Cl)cc1 | 66 | 73 | 45 | Active | 15 | 2 | Active | 83
CCCc1ccccc1OS(=O)(=O)c1ccc(N2CCNC2=O)cc1 | 76 | 69 | 61 | Active | 0 | 0 | Active | 100
O=C1NCCN1c1ccc(S(=O)(=O)Oc2ccccn2)cc1 | 480 | 770 | 290 | – | – | – | – | –
Cc1cc(C)cc(OS(=O)(=O)c2ccc(N3CCNC3=O)cc2)c1 | 32 | 47 | 16 | Active | 26 | 7 | Active | 67
Nc1ccc(OS(=O)(=O)c2ccc(N3CCNC3=O)cc2)cc1 | > 1000 | > 1000 | 920 | – | – | – | – | –
Cc1cccc(OS(=O)(=O)c2ccc(N3CCCNC3=O)cc2)c1 | > 1000 | > 1000 | > 1000 | – | – | – | – | –
Cc1ccccc1OS(=O)(=O)c1ccc(N2CCCNC2=O)cc1 | > 1000 | > 1000 | > 1000 | – | – | – | – | –
CCc1ccc(OS(=O)(=O)c2ccc(N3CCNC3=O)cc2)cc1 | 150 | 190 | 120 | – | – | – | – | –
COc1cccc(OS(=O)(=O)c2ccc(N3CCCNC3=O)cc2)c1 | > 1000 | > 1000 | > 1000 | – | – | – | – | –
O=C1NCCN1c1ccc(S(=O)(=O)Oc2c(F)c(F)c(F)c(F)c2F)cc1 | 340 | 320 | 220 | – | – | – | – | –
O=C1NCCCN1c1ccc(S(=O)(=O)Oc2ccc(Cl)cc2)cc1 | > 1000 | > 1000 | > 1000 | – | – | – | – | –
O=C1NCCN1c1ccc(S(=O)(=O)Oc2ccccc2[N+](=O)[O-])cc1 | 190 | 270 | 150 | – | – | – | – | –

Compound | IC50 [1] [nM] | IC50 [2] [nM] | IC50 [3] [nM] | Activity [4] | Activity [5] [%] | Activity [6] [%] | inhibition [7] | Activity [8] [%]
CCC(C)c1ccc(OS(=O)(=O)c2ccc(N3CCNC3=O)cc2)cc1 (centres undefined) | 780 | 920 | 830 | – | – | – | – | –
Cc1ccc2cccc(OS(=O)(=O)c3ccc(N4CCNC4=O)cc3)c2n1 | 180 | 330 | 130 | – | – | – | – | –
COc1cc(OS(=O)(=O)c2ccc(N3CCCNC3=O)cc2)cc(OC)c1OC | 490 | 730 | 240 | – | – | – | – | –
O=C1NCCN1c1ccc(S(=O)(=O)Oc2c(Cl)cc(Cl)cc2Cl)cc1 | 110 | 170 | 120 | – | – | – | – | –
COc1ccccc1OS(=O)(=O)c1ccc(N2CCNC2=O)cc1 | 180 | 220 | 130 | – | – | – | – | –
O=C1NCCN1c1ccc(S(=O)(=O)Oc2ccccc2)cc1 | > 1000 | > 1000 | > 1000 | – | – | – | – | –
O=C1NCCN1c1ccc(S(=O)(=O)Oc2ccc(I)cc2)cc1 | 150 | 210 | 110 | – | – | – | – | –
CCc1ccccc1OS(=O)(=O)c1ccc(N2CCCNC2=O)cc1 | > 1000 | > 1000 | > 1000 | – | – | – | – | –
CCCc1ccccc1OS(=O)(=O)c1ccc(N2CCCNC2=O)cc1 | > 1000 | > 1000 | > 1000 | – | – | – | – | –
Cc1cc(OS(=O)(=O)c2ccc(N3CCNC3=O)cc2)ccc1[N+](=O)[O-] | 140 | 180 | 100 | – | – | – | – | –
O=C1NCCCN1c1ccc(S(=O)(=O)Oc2ccc(F)cc2)cc1 | > 1000 | > 1000 | > 1000 | – | – | – | – | –
O=C1NCCCN1c1ccc(S(=O)(=O)Oc2cccc(F)c2)cc1 | > 1000 | > 1000 | > 1000 | – | – | – | – | –
CCOc1ccc(OS(=O)(=O)c2ccc(N3CCNC3=O)cc2)cc1 | 44 | 56 | 39 | Active | 23 | 2 | – | 75
O=C1NCCCN1c1ccc(S(=O)(=O)Oc2c(Cl)cc(Cl)cc2Cl)cc1 | > 1000 | > 1000 | > 1000 | – | – | – | – | –
O=C1NCCN1c1ccc(S(=O)(=O)Oc2ccc([N+](=O)[O-])cc2)cc1 | > 1000 | > 1000 | 570 | – | – | – | – | –
O=C1NCCN1c1ccc(S(=O)(=O)Oc2ccc(-n3ccnc3)cc2)cc1 | > 1000 | > 1000 | > 1000 | – | – | – | – | –
O=C1NCCN1c1ccc(S(=O)(=O)Oc2ccc(O)cc2)cc1 | > 1000 | > 1000 | > 1000 | – | – | – | – | –
Cc1ccc(OS(=O)(=O)c2ccc(N3CCCNC3=O)cc2)c(C)c1 | > 1000 | > 1000 | > 1000 | – | – | – | – | –
Cc1ccc(OS(=O)(=O)c2ccc(N3CCCNC3=O)cc2)cc1 | 720 | > 1000 | > 1000 | – | – | – | – | –
CN(C)c1ccc(OS(=O)(=O)c2ccc(N3CCNC3=O)cc2)cc1 | 430 | 500 | 350 | – | – | – | – | –
O=C1NCCCN1c1ccc(S(=O)(=O)Oc2cc(Cl)c(Cl)cc2Cl)cc1 | > 1000 | > 1000 | > 1000 | – | – | – | – | –
